# Bioassay records: PubChem BioAssay, several laboratories
# CaV13 ICDI inh: Primary screen for inhibitors of IQ motif and Ca2+-dependent inactivation inhibitor domain binding in CACNA1D, Förster resonance energy transfer in living cells, … | HEK cells, CFP/YFP FRET ICDI-IQ, plate reader, 10 min; percent FRET-ratio fall versus neutral wells | inhibition, % at 12.3 µM | 340,000 compounds, 0.098% hits;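 active = mean replicate inhibition of at least 30% and at least 1% of replicates passing that level; inconclusive = only one of the two criteria is met; inactive = neither criterion is met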;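 also: 0% = median of the neutral control wells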
# Runt-CBFb FRET: Runt domain-CBFb interaction inhibition | AID 1496 | Q01196+Q13951 | Cerulean-Runt/Venus-CBFb FRET ratio 530/480, 1 h | 220,000 compounds, 0.46% hits | inhibition, % at 20 µM;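 active = inhibition over about 50% at 20 µM in the single-dose screen, limit read from the data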;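 also: 0% = DMSO wells and 100% = excess unlabeled CBFb competitor control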
#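 Reagent – Venus-CBFb binding partner, 100 nM · Assay system – Cerulean-tagged RUNX1 Runt domain (FRET donor) fusion protein · Input – 100 nM per protein · Incubation – two 1 h room-temperature incubations shielded from light · Measured by – FRET fluorescence · Medium – Tris buffer pH 7.5 with salts and BSA · Benchmarks – unlabeled CBFb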
# Hck Nef HTS: human Hck-Nef kinase inhibition; P08631; inhibition, % at 20 µM; Recombinant Hck-YEEI plus Nef, Z-Lyte FRET kinase assay; 220,000 compounds, 0.68% hits;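 active = Hck-Nef kinase inhibition above about 50%, limit read from the data; inactive = inhibition below that limit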;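 also: 0% = DMSO with Hck plus Nef and 100% = Hck alone without Nef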
# Target sequence (P08631 whole entry, looked up): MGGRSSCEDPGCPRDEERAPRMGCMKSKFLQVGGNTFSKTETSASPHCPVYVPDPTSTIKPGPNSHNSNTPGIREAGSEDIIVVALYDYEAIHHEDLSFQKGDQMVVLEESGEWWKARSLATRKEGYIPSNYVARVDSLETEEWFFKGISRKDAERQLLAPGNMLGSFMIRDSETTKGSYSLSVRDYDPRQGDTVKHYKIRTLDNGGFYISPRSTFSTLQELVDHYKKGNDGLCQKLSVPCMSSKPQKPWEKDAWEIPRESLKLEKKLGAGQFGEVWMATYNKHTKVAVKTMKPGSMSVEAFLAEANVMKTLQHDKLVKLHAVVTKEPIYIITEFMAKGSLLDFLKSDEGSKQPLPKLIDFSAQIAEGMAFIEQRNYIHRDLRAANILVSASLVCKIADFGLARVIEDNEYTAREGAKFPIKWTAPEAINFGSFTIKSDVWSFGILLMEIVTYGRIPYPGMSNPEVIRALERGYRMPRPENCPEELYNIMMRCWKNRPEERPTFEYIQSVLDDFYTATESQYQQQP
# Runt-SMMHC FRET: Runt domain-CBFb-SMMHC interaction inhibition; Q01196+Q13951; Cerulean-Runt/Venus-CBFb-SMMHC FRET ratio 530/480, 1 h; 220,000 compounds, 0.74% hits; inhibition, % at 20 µM;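 active = mean inhibition across duplicate retests at 20 µM reaching about 50%, limit read from the data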;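 also: 0% = DMSO wells and 100% = wells with excess untagged CBFb-SMMHC; inhibitors lower the FRET ratio by blocking Runt binding to CBFb-SMMHC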
# RanGTP-Imp inh: disruptors of Ran-importin-beta complex formation – biochemical, FRET, CFP-Ran, YFP-importin-beta, homogeneous, primary screen; inhibition, % (no concentration beside the values); cell-free CFP-Ran/YFP-importin-beta FRET ratio; 300,000 compounds, 1.1% hits;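 active = more than half of the replicate wells show a fall in the fluorescence ratio signal beyond about 16%, limit read from the data, passing the limit was not always enough; inconclusive = exactly half of the replicate wells pass the set limit; inactive = fewer than half of replicates pass the limit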;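 also: 0% = DMSO wells and 100% = Ran loaded with GDP instead of GTP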
# Active calls of the source: *; ? = inconclusive; nt = no result shown; + = active, no number. A selection: hits, their analogues and other compounds. The true share with any hit is near 1.5%.
SMILES,CaV13 ICDI inh,Runt-CBFb FRET,Hck Nef HTS,Runt-SMMHC FRET,RanGTP-Imp inh
COCCN1C=C(C(=O)OC)C(c2ccccc2Cl)C(C(=O)OC)=C1,-1.7,64.4*,153.1*,86.0*,58.5*
CSC1=NSC2=NC(=O)/C(=C/c3coc4ccc(O)cc4c3=O)C(=N)N12,126.3*,8.5,35.2,-11.2,nt
COC(=O)[C@]12CCCCC=C1N(Cc1cccc3ccccc13)C(=O)[C@H](CC(=O)NCC13CC4CC(CC(C4)C1)C3)C2,-9.1,nt,nt,nt,nt
Cc1ccc(NC(=O)CCCOc2ccccc2)cc1S(=O)(=O)N1CCOCC1,-11.3,nt,nt,nt,nt
CC1(c2nc3ccccc3[nH]2)CCC(=O)N1Cc1ccccn1 (stereo unspecified),-3.7,nt,nt,nt,nt
CCCn1c(=N)c(C#N)cc2c(=O)n3ccccc3nc21,-0.6,31.7,60.4*,76.0*,179.1*
Cc1ccc(OC(=O)c2ccccc2P(=O)(O)O)cc1,-8.0,1.4,10.3,3.5,3.1
CC(=O)Nc1cc2c(ccc3ccccc32)oc1=O,-3.6,-0.9,26.7,6.3,?
COc1ccc(C(=O)/C=C\c2ccc(NC(=O)c3cccs3)cc2)cc1,-4.6,-3.3,2.2,-24.7,22.7*
COc1ccc(S(=O)(=O)Cc2ccc(C(=O)NCc3ccco3)o2)cc1,-2.2,1.6,-0.8,0.0,7.0
Cc1cccc(N2CCCn3c2nc2c3c(=O)[nH]c(=O)n2C)c1,-5.7,nt,nt,nt,-7.5
Cc1ccc(S(=O)(=O)c2cc3c(=O)n4ccccc4nc3n(CC3CCCO3)c2=N)cc1 (stereo unspecified),nt,nt,4.2,nt,nt
CCOC(=O)/C(C#N)=C1\Nc2ccccc2N=C1N(CC(C)C)CC(C)C,-16.7,28.2,-0.7,-18.9,30.2*
N#CC1=C(N)Oc2cc(O)ccc2C1c1cccnc1 (stereo unspecified),-4.2,-8.5,14.5,-18.3,38.0*
Cc1noc(C)c1NC(=O)N(C)C[C@H]1Oc2c(NS(=O)(=O)c3cccs3)cccc2C(=O)N([C@H](C)CO)C[C@@H]1C,-9.8,nt,nt,nt,nt
CCOC(=O)c1cc2c(=O)n3ccccc3nc2n(C(C)C)c1=NC(=O)c1c(-c2c(F)cccc2Cl)noc1C,-5.1,101.1*,15.3,63.2*,89.6*
CCc1ccc(-c2cnc3nc[nH]c(=O)c3n2)cc1,-20.7,nt,nt,nt,15.0*
CC1(C)N=C(c2ccccc2)C(=O)N1,-4.2,1.5,-2.2,0.8,0.7
O=C(CN1CCN(C(=O)c2ccco2)CC1)N1CCc2[nH]c3ccccc3c2C1,nt,-24.0,-21.3,-27.4,29.3*
Cc1cc(C(N)=O)c2cc(Br)ccc2n1,-2.8,0.3,0.3,2.3,27.2*
CCC(C)Nc1nc(N)c([N+](=O)[O-])c(Nc2ccccc2OC)n1 (stereo unspecified),-4.7,-4.5,21.8,3.1,5.3
CCOC(=O)c1[nH]c2ccc(OC)cc2c1NC(=O)CN1CCc2ccccc2C1,nt,nt,-0.8,-2.7,-1.6
CC/C(C)=N\Nc1nc(-c2cc3cc(OC)ccc3oc2=O)cs1,+,19.1,-11.3,-15.2,-1.8
CC(C)N1CCc2c(sc(NC(=O)C3CCCCC3)c2C(N)=O)C1,-4.6,nt,nt,nt,133.7*
O=S(=O)(Cc1ccc(Cl)cc1)N1CCN(Cc2ccc3c(c2)OCO3)CC1,-19.5,-0.1,9.9,-0.8,5.5
SMILES,CaV13 ICDI inh,Runt-CBFb FRET,Hck Nef HTS,Runt-SMMHC FRET,RanGTP-Imp inh
CCOC(=O)C1CCCc2c1[nH]c1c(C(N)=O)cccc21 (stereo unspecified),-1.8,1.3,-1.2,3.5,25.3*
CN(C)Cc1c(O)c(Cl)cc2c3c(c(=O)oc12)CCCC3,-3.7,87.5*,137.0*,58.7*,42.9*
CC(NC(=O)c1cc2c(=O)n3ccccc3nc2n(CC2CCCO2)c1=N)c1ccccc1 (stereo unspecified),9.1,nt,nt,nt,+
Nc1ccc(O)c(-c2nc3ccccc3s2)c1,-4.6,7.6,6.0,28.1,24.8*
COc1ccc(NC(=O)Nc2c(C)n(C)n(-c3ccccc3)c2=O)cc1,-7.0,-0.1,-6.7,1.5,0.1
O=C(Cc1cc(=O)oc2cc(O)ccc12)NC(Cc1ccc(Cl)cc1)C(=O)O (stereo unspecified),0.6,nt,nt,nt,50.4*
CCn1nc(NC(=O)c2cccs2)c2cc3ccccc3nc21,-3.6,13.8,14.8,24.0,38.8*
O=C(N=C1SC2CS(=O)(=O)CC2N1c1ccc(OC(F)(F)F)cc1)C1CC1 (stereo unspecified),-7.0,nt,nt,nt,-1.8
C#CCOc1ccc(C2C(C#N)=C(N)Oc3cc(O)ccc32)cc1 (stereo unspecified),+,nt,nt,nt,66.5*
CSCC[C@H](NC(=O)[C@@H]1Cc2ccccc2CN1)C(=O)NC1CCCC1,-13.7,nt,nt,nt,3.3
CNC(=O)c1cccc(NC(=O)c2cc(-c3ccccc3)nc3c2cnn3C(C)C)c1,-2.3,nt,nt,nt,nt
O=C(CCc1c[nH]c2ccccc12)OCC(=O)c1ccccc1,36.3*,nt,nt,nt,nt
CN1Cc2sc(N)c(C#N)c2CC1(C)C,3.0,89.0*,6.5,81.6*,116.6*
COc1ccc(C2C(C(=O)c3cccs3)=C(O)C(=O)N2c2nncs2)cc1 (stereo unspecified),-7.3,49.2,1.0,103.3*,-22.1
O=C(CSc1ccc2nnc(-c3ccccn3)n2n1)Nc1nccs1,-6.5,-0.1,15.3,0.6,1.6
N#CC1=C(N)Oc2cc(O)c(Cl)cc2C1c1ccccc1F (stereo unspecified),5.3,nt,nt,nt,131.2*
Cc1cc(C)c2c(=O)c3c(oc2c1)C(=O)N(CCO)C3c1cccc(O)c1 (stereo unspecified),-5.2,2.8,0.5,-0.2,0.3
Cc1cccc(S(=O)(=O)c2c(N)n(/N=C/c3ccccc3)c3nc4ccccc4nc23)c1,-3.4,0.8,14.9,2.4,1.3
CC(=O)N1CCc2c(sc(NC(=O)C3COc4ccccc4O3)c2C(N)=O)C1 (stereo unspecified),-5.7,nt,nt,nt,5.3
COCCCn1c(=N)c(C(=O)NCc2ccc3c(c2)OCO3)cc2c(=O)n3cccc(C)c3nc21,9.3,nt,nt,nt,nt
CCOC(=O)/C(C#N)=C1/C=C(C)NC(c2ccccc2O)=N1,-5.3,25.3,1.1,60.7*,3.5
O=C(OC1CCCCC1)c1ccc2c(c1)C1C=CCC1C(C(=O)O)N2 (stereo unspecified),nt,-4.3,77.0*,-2.7,nt
Cc1cc(C)c(N=Cc2c(O)c3ccccc3oc2=O)c(C)c1,-1.7,nt,nt,nt,0.6
C=CCn1c2ccccc2c(=O)c2cc(C#Cc3cc(OC)cc(OC)c3)ccc21,-4.9,nt,nt,nt,nt
